System: HEK-293T
Test: Multiplex assay against HEK293T
Assay type: toxicity, cell-based
Settings: human
Method in brief: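 Phenotypes for tubulin, mitochondrial mass and membrane permeability are expressed as per cents of healthy-nucleus cells. Cells were stained live at seeding with Hoechst33342, BioTracker Green Microtubule Cytoskeleton Dye, MitoTracker Red and Annexin V Alexa Fluor 680, then imaged after compound addition on a CQ1 microscope at 37°C and 5% CO2. Machine-learning gating in CellPathfinder separated Hoechst high-intensity objects from normal cells, divided normal cells by nuclear state (healthy, pyknosed, fragmented) and divided pyknosed cells into mitotic or apoptotic.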

[1] = 12 h, 1 µM, compound concentration 1 uM, replicate 1
[2] = 12 h, 1 µM, compound concentration 1 uM, replicate 2
[3] = 12 h, 10 µM, compound concentration 10 uM, replicate 1
[4] = 12 h, 10 µM, compound concentration 10 uM, replicate 2
[5] = 24 h, 1 µM, compound concentration 1 uM, replicate 1
[6] = 24 h, 1 µM, compound concentration 1 uM, replicate 2
[7] = 24 h, 10 µM, compound concentration 10 uM, replicate 1
[8] = 24 h, 10 µM, compound concentration 10 uM, replicate 2
[9] = 48 h, 1 µM, compound concentration 1 uM, replicate 1
[10] = 48 h, 1 µM, compound concentration 1 uM, replicate 2
[11] = 48 h, 10 µM, compound concentration 10 uM, replicate 1
[12] = 48 h, 10 µM, compound concentration 10 uM, replicate 2

## CSc1ccccc1N1CCN(CCCCCC(=O)NC2CCCc3ccccc32)CC1.Cl (configuration not stated)
[1]
  Population Apoptotic (%): 45%
  Population Fragmented Nuclei (%): 6%
  Population Healthy Nuclei (%): 74%
  Population Hoechst High Intensity Objects (%): 8%
  Population Membrane Permeable-Phenotype (%): 0%
  Population Mitochondria Different-Phenotype (%): 68%
  Population Mitotic Cells (%): 54%
  Population Normal (%): 91%
  Population Pyknosed Nuclei (%): 18%
  Population Tubulin-Different-Phenotype (%): 59%
  Total Cell Count: 391
[2]
  Population Hoechst High Intensity Objects (%): 12%
  Population Mitochondria Different-Phenotype (%): 75%
  Population Normal (%): 87%
  Population Pyknosed Nuclei (%): 19%
  Population Tubulin-Different-Phenotype (%): 43%
  Total Cell Count: 322
[3]
  Population Apoptotic (%): 80%
  Population Fragmented Nuclei (%): 8%
  Population Healthy Nuclei (%): 68%
  Population Hoechst High Intensity Objects (%): 15%
  Population Membrane Permeable-Phenotype (%): 0%
  Population Mitochondria Different-Phenotype (%): 97%
  Population Mitotic Cells (%): 20%
  Population Normal (%): 84%
  Population Pyknosed Nuclei (%): 22%
  Population Tubulin-Different-Phenotype (%): 59%
  Total Cell Count: 316
[4]
  Population Apoptotic (%): 79%
  Population Fragmented Nuclei (%): 5%
  Population Healthy Nuclei (%): 74%
  Population Hoechst High Intensity Objects (%): 16%
  Population Normal (%): 83%
  Population Pyknosed Nuclei (%): 19%
  Population Tubulin-Different-Phenotype (%): 65%
  Total Cell Count: 304
[5]
  Population Apoptotic (%): 36%
  Population Fragmented Nuclei (%): 8%
  Population Healthy Nuclei (%): 79%
  Population Hoechst High Intensity Objects (%): 4%
  Population Membrane Permeable-Phenotype (%): 0%
  Population Mitochondria Different-Phenotype (%): 50%
  Population Mitotic Cells (%): 63%
  Population Normal (%): 95%
  Population Pyknosed Nuclei (%): 11%
  Population Tubulin-Different-Phenotype (%): 41%
  Total Cell Count: 508
[6]
  Population Apoptotic (%): 41%
  Population Healthy Nuclei (%): 75%
  Population Hoechst High Intensity Objects (%): 7%
  Population Mitochondria Different-Phenotype (%): 70%
  Population Mitotic Cells (%): 58%
  Population Normal (%): 92%
  Population Pyknosed Nuclei (%): 16%
  Population Tubulin-Different-Phenotype (%): 44%
  Total Cell Count: 356
[7]
  Population Apoptotic (%): 75%
  Population Fragmented Nuclei (%): 5%
  Population Healthy Nuclei (%): 70%
  Population Hoechst High Intensity Objects (%): 21%
  Population Membrane Permeable-Phenotype (%): 0%
  Population Mitochondria Different-Phenotype (%): 98%
  Population Mitotic Cells (%): 24%
  Population Normal (%): 78%
  Population Pyknosed Nuclei (%): 23%
  Population Tubulin-Different-Phenotype (%): 53%
  Total Cell Count: 303
[8]
  Population Apoptotic (%): 69%
  Population Fragmented Nuclei (%): 7%
  Population Healthy Nuclei (%): 73%
  Population Hoechst High Intensity Objects (%): 20%
  Population Mitochondria Different-Phenotype (%): 97%
  Population Mitotic Cells (%): 30%
  Population Normal (%): 79%
  Population Pyknosed Nuclei (%): 18%
  Population Tubulin-Different-Phenotype (%): 48%
  Total Cell Count: 315
[9]
  Population Apoptotic (%): 32%
  Population Fragmented Nuclei (%): 10%
  Population Healthy Nuclei (%): 78%
  Population Hoechst High Intensity Objects (%): 4%
  Population Membrane Permeable-Phenotype (%): 0%
  Population Mitochondria Different-Phenotype (%): 39%
  Population Mitotic Cells (%): 67%
  Population Normal (%): 95%
  Population Pyknosed Nuclei (%): 10%
  Population Tubulin-Different-Phenotype (%): 27%
  Total Cell Count: 747
[10]
  Population Apoptotic (%): 45%
  Population Healthy Nuclei (%): 76%
  Population Hoechst High Intensity Objects (%): 6%
  Population Mitochondria Different-Phenotype (%): 59%
  Population Mitotic Cells (%): 54%
  Population Normal (%): 93%
  Population Pyknosed Nuclei (%): 13%
  Population Tubulin-Different-Phenotype (%): 31%
  Total Cell Count: 471
[11]
  Population Apoptotic (%): 76%
  Population Fragmented Nuclei (%): 11%
  Population Healthy Nuclei (%): 73%
  Population Hoechst High Intensity Objects (%): 28%
  Population Membrane Permeable-Phenotype (%): 0%
  Population Mitochondria Different-Phenotype (%): 97%
  Population Mitotic Cells (%): 23%
  Population Normal (%): 71%
  Population Pyknosed Nuclei (%): 14%
  Population Tubulin-Different-Phenotype (%): 67%
  Total Cell Count: 365
[12]
  Population Apoptotic (%): 56%
  Population Fragmented Nuclei (%): 13%
  Population Hoechst High Intensity Objects (%): 18%
  Population Mitochondria Different-Phenotype (%): 93%
  Population Mitotic Cells (%): 43%
  Population Normal (%): 81%
  Population Pyknosed Nuclei (%): 13%
  Population Tubulin-Different-Phenotype (%): 56%
  Total Cell Count: 385

From ChEMBL document CHEMBL5058577, “EUbOPEN Chemogenomics Library 2 (Multiplex)” (2022)
